Shown is part of a subset that was picked to be rich in hits.
RORA inh: inhibitors of human nuclear receptor RORA; P35398; inhibition, % at 10 µM; 65,000 tested, 0.43% active; CHO-K1 Gal4-RORA LBD luciferase reporter, luminescence;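 active = inhibition above the mean of all tested compounds plus 3 SD, cut at about 52% in these data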;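 also: 0% = RORA-transfected cells with DMSO and 100% = mock-transfected cells lacking RORA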
Target sequence (P35398 whole entry, looked up, the tested form may be a part): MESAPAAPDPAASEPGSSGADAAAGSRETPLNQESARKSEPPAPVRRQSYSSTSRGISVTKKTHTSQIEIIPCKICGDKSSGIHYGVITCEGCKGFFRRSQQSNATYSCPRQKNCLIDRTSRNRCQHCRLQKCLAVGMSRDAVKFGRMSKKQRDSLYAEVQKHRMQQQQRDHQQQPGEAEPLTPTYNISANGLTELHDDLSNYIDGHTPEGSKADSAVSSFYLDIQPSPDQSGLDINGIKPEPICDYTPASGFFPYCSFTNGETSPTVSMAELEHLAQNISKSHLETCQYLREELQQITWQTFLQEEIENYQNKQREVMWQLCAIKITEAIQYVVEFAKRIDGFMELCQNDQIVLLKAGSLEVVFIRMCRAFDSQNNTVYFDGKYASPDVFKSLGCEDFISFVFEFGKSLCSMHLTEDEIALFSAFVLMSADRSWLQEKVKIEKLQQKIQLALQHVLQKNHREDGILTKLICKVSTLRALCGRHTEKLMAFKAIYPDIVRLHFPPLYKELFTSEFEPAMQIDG
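System: transiently transfected CHO-K1 cells, Gal4-DBD/human RORA-LBD fusion plus 5xGal4-luciferase reporter. Doses: one dose of 10 µM final. Timing: 20 h compound treatment, 37 °C. Measured by: luminescence. Evaluation: % inhibition of basal luciferase versus +RORA/-RORA DMSO controls. Benchmarks: mock-transfected cells as 100%, +RORA DMSO cells as 0%. Replicates: single test per compound.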
* marks the source's active call; other numbers are inactive results.

SMILES | RORA inh
Cc1ccc2c(c1)nnn2C1CCN(S(C)(=O)=O)CC1 | 16
COc1ccc(OC)c(N/C(C)=C/C(=O)c2ccc(C)o2)c1 | -2
O=C(C1CC(=O)N(c2ccccc2)C1)N1CCN(C2=NS(=O)(=O)c3ccccc32)CC1 (stereo not drawn) | 8
O=C(CSC1=NCCS1)Nc1ccnc2ccccc12 | 73*
COc1ccc(C(=O)Nc2cc(C)on2)cc1 | -77
CCOc1ccccc1C1C(C#N)=C(SCC(=O)OC)NC(=O)C1C(=O)OC (stereo not drawn) | 0
COc1ccc(CNC(=O)CS(=O)Cc2nc(-c3ccc(C)cc3)oc2C)cc1 (stereo not drawn) | 0
CC(=O)Nc1ccccc1OCC(=O)c1cc(C)n(Cc2cccs2)c1C | 89*
O=C(/C=C/Nc1ccc(F)c(Cl)c1)c1ccco1 | -63
CCc1ccc(-n2c(O)cnc2Nc2nc(C)cc(C)n2)cc1 | -4
CCOC(=O)C1CCN(C(=O)CNS(=O)(=O)c2ccc(Br)s2)CC1 | -10
O=C(NC1CC1)c1ccc(-c2nc3ccccc3s2)s1 | 81*
Cc1cc(C)c(C)c(S(=O)(=O)NCc2cccnc2)c1C | 12
O=C1CCCN1CC(CN1CCOCC1)Sc1nc2ccccc2c(=O)n1-c1ccccc1 (stereo not drawn) | 17
O=C(CN(Cc1ccc2c(c1)OCO2)C(=O)c1cnsn1)NC1CCCC1 | 6
COc1ccc(NC(=O)Nc2cccc(OC)c2)cc1 | -68
Cc1nc2c(ccc3nc(NC(=O)c4ccc5c(c4)OCCO5)sc32)s1 | 8
CCc1cc2c3c(c(=O)oc2cc1O)CCCC3 | 0
Cc1ccnc(NC(=O)Nc2ccc(F)cc2)c1 | -21
CCOc1ccc(-n2nnc3c(=O)n(CC(=O)c4ccccc4)cnc32)cc1 | 12
C=CCc1cccc2cc(NC(C)=O)c(=O)oc12 | 18
CC(=O)Nc1ccc(S(=O)(=O)N2CCN(C(=O)N3CCCCCC3)CC2)cc1 | 3
Cc1cccc(C)c1OCC(=O)NCc1nnc(SCC(=O)NC2CCCCC2)n1C | 4
COC(=O)c1ccc(CSc2nc3scc(-c4cccs4)c3c(=O)[nH]2)o1 | -7
CCOC(=O)NC(Nc1nc2ccccc2s1)(C(=O)OCC)C(F)(F)F (stereo not drawn) | -25
SMILES | RORA inh
COc1cccc(NC(=O)CSc2nnc(-c3cc(C)n(-c4ccccc4)c3C)o2)c1 | 71*
O=C(CSCCO)Nc1cc(C(F)(F)F)ccc1Cl | 13
CCCOc1ccc(S(=O)(=O)n2cc(Br)c(=O)[nH]c2=O)cc1 | -50
CCCn1c(-c2ccc(OC)cc2)nc2nc3ccccc3nc21 | -4
C=CCNC(=O)c1ccccc1NC(=O)c1ccccc1 | 19
COc1nc(C)ccc1-c1noc(-c2ccccn2)n1 | -61
Cc1nnc2sc(-c3cc4ccccc4o3)nn12 | -57
O=S(=O)(NCc1ccncc1)c1ccc(Br)s1 | 65*
CSc1ccc(CNc2ccccn2)cc1 | -61
CCOC(=O)c1ccc(Oc2cc(C)nc(SC)n2)cc1 | -57
CC(=O)c1ccc(NC(=O)CSc2nnc(Cn3c(=O)sc4ccccc43)n2C)cc1 | -5
CN1CCN(S(=O)(=O)c2ccc(Br)s2)CC1 | -63
CCN(CC)c1ccc(-c2nc3cnccc3n2C)cc1 | -67
COc1cccc(-c2nnc3n2N=C(C(C)(C)C)CS3)c1 | 62*
Cc1cc(C)n(-c2c(F)c(F)c(CN3CCOCC3)c(F)c2F)n1 | 1
COc1cc(CN/C(C)=C(\C#N)C(N)=O)cc(OC)c1OC | -15
Cn1c(SCc2ccc(C#N)cc2Cl)nc2ccccc21 | -82
CCN(C(=O)c1cccs1)c1nnc(-c2ccncc2)s1 | 0
CCOC(=O)Cc1csc(NC(=O)CSc2nc3cccnc3n2CC)n1 | -2
Cc1cccc(C)c1NC(=O)c1cc(S(=O)(=O)N2CCOCC2)ccc1F | -3
CC(=O)Nc1ccc(SCC(=O)c2cc(C)n(Cc3cccs3)c2C)cc1 | 67*
O=C(COc1ccccc1Cl)Nc1ccc(Cl)cn1 | -62
CCOC(=O)c1c(C)[nH]c(C(=O)C(C)OC(=O)c2cccc(OCc3c(C)noc3C)c2)c1C (stereo not drawn) | 56*
C=CCSc1nc2ccccc2n1Cc1nnc(-c2cccs2)o1 | 18
Cc1cc(C(=O)CN2C(=O)NC3(CCCc4ccccc43)C2=O)c(C)n1Cc1cccs1 (stereo not drawn) | -30
SMILES | RORA inh
CC(C)C1N(S(=O)(=O)c2ccccc2)CCN1S(=O)(=O)c1ccccc1 | -14
COc1ccccc1-c1nnc(SCC(=O)Nc2nc(-c3ccccc3)cs2)n1C | -14
CC1(C)CC(=O)C(/C=N/c2ncccc2C(=O)O)=C(O)C1 | 2
COc1ccc(-c2nc(CSCC(=O)NCc3ccco3)c(C)o2)cc1 | 72*
CC(C)(C)c1ccc(S(=O)(=O)N2CCCC2C(=O)NC2=NCCS2)cc1 (stereo not drawn) | 15
CCCCc1ccc(C2C(C#N)=C(N)SC(N)=C2C#N)s1 | -8
CCOC(=O)c1[nH]c(C)c(C(=O)Nc2ccccc2C)c1C | -81
O=C(/C=C\Nc1ccccn1)c1ccc(Cl)cc1 | 64*
Cc1nnc(SC(=O)N2c3ccccc3Sc3ccccc32)s1 | 71*
CCOc1ccc(-c2cc(CCCC(=O)NCCCOC)no2)cc1 | 58*
O=C(NCCN1CCOCC1)C1CC(=O)N(c2ccc(F)c(Cl)c2)C1 (stereo not drawn) | -7
O=C(Nc1ccccc1)NC1(C(=O)N2CCN(c3ncccn3)CC2)CCCCC1 | -16
CCCCN(C)C(=O)C1CCC(=O)N(c2cc(OC)c(OC)c(OC)c2)C1c1ccc(OC)cc1 (stereo not drawn) | -10
Cc1c(C(=O)NCc2cccnc2)sc2nc(-c3ccccc3)cn12 | -54
CCCCCn1c(CN2CCN(Cc3ccccc3)CC2)nc2c1c(=O)n(C)c(=O)n2C | 12
COCC(C)NC(=O)CCS(=O)(=O)c1nc(-c2ccc(OC)cc2)cc(C(F)(F)F)n1 (stereo not drawn) | 17
O=C1CCn2nc(-c3ccc(Cl)cc3)cc2N1 | -61
N#C/C(=C/c1ccc(N2CCCCCC2)o1)c1ccc(F)cc1 | 62*
COc1ccc(-c2csc(N3CCOCC3)n2)cc1OC | -61
CCOC(=O)Cc1csc(NC(=O)CSc2nnc(-c3ccc(OC)cc3)n2C)n1 | -6
CCOc1ccc(C2=Nn3c(nnc3-c3ccccc3OC)SC2)cc1 | 54*
COc1ccc(CCNC(=O)c2nnn(CC(=O)Nc3ccccc3)c2N)cc1OC | -2
O=c1cnc2ccccc2n1CC1CCCCC1 | 3
Clc1cccc(-c2nc(-c3ccccn3)no2)c1 | 62*
O=S(=O)(NCc1ccc(Cl)cc1)c1cnc[nH]1 | 6

Screening data deposited in PubChem by The Scripps Research Institute Molecular Screening Center.
